Assay results: ChEMBL document CHEMBL1138362, “Dihydro-alkylthio-benzyl-oxopyrimidines as inhibitors of reverse transcriptase: synthesis and rationalization of the biological data on both wild-type enzyme and relevant clinical mutants” (J Med Chem, 2007)

Legend:
[1] = biological target: Human immunodeficiency virus type 1 reverse transcriptase (Human immunodeficiency virus 1) (UniProt Q72547); experiment: Antiviral activity against wild type HIV1 reverse transcriptase
[2] = test system: Human immunodeficiency virus 1; experiment: Antiviral activity against wild type HIV1 NL4-3 in MT4 cells after 5 days by MTT method; type: functional, organism-based; conditions: Human immunodeficiency virus 1, NL4-3, MT4, 120 h
Procedure, shortened: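 MT-4 lymphoid cells, infected with HIV-1 or mock-infected (for cytotoxicity), held with a range of drug concentrations; viable cells scored at day 5 post-infection by tetrazolium (MTT) colorimetry.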

[3] = test system: Human immunodeficiency virus type 1 reverse transcriptase (Human immunodeficiency virus 1), Q72547 [Y181I]; experiment: Antiviral activity against HIV1 reverse transcriptase Y181I mutant
[4] = test system: Human immunodeficiency virus 1; experiment: Antiviral activity against HIV1 with reverse transcriptase Y181C mutation in MT4 cells after 5 days by MTT method; type: functional, organism-based; conditions: Human immunodeficiency virus 1, MT4, 120 h
[5] = test system: Human immunodeficiency virus 1; experiment: Antiviral activity against HIV1 with reverse transcriptase K103N mutation in MT4 cells after 5 days by MTT method; type: functional, organism-based; conditions: Human immunodeficiency virus 1, MT4, 120 h
Procedure, shortened: (§1)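 MT-4 cells from the NIH AIDS Reagent Program were infected with mutant HIV-1 (K103N or Y188L, from the MRC Centralised Facility) in the presence of graded drug concentrations. Mock-infected cells were used for cytotoxicity. Viable cells were counted by MTT colorimetry at day 5 post-infection.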

[6] = test system: Human immunodeficiency virus 1 [K103N]; experiment: Antiviral activity against HIV1 reverse transcriptase K103N mutant
[7] = test system: Human immunodeficiency virus 1; experiment: Antiviral activity against HIV1 with reverse transcriptase Y188L mutation in MT4 cells after 5 days by MTT method; type: functional, organism-based; conditions: Human immunodeficiency virus 1, MT4, 120 h; procedure, shortened: as §1

SMILES	ID50 [1] [µM]	EC50 [2] [nM]	ID50 [3] [µM]	EC50 [4] [nM]	EC50 [5] [µM]	ID50 [6] [µM]	EC50 [7] [nM]
COc1ccc(COCCSc2nc(Cc3c(Cl)cccc3Cl)c(C)c(=O)[nH]2)cc1	0.063	21	> 20	3010	3.44	56	1720
COc1ccc(C#CCSc2nc(Cc3c(Cl)cccc3Cl)c(C)c(=O)[nH]2)cc1	0.01	2470	> 20		> 56.2	> 20	> 56200
Cc1c(Cc2c(F)cccc2F)nc(SCC#Cc2ccc([N+](=O)[O-])cc2)[nH]c1=O	0.416	40100	> 20	> 58600	> 58.6	> 20	> 58600
COc1ccc(/C=C/CSc2nc(Cc3c(Cl)cccc3Cl)c(C)c(=O)[nH]2)cc1	0.007	15	> 20	> 960	> 0.96	9	> 960
CCc1c(Cc2c(Cl)cccc2Cl)nc(SCc2ccc(OC)cc2)[nH]c1=O	0.032	2.2	> 20	830	6.99	7.6	> 57500
Cc1c(C(C)c2c(F)cccc2F)nc(SCc2ccc(C#N)cc2)[nH]c1=O (stereo not drawn)	0.01	7.8	> 20	1550	0.73	0.7	680
CC(=O)Oc1ccc(CSc2nc(Cc3c(F)cccc3F)c(C)c(=O)[nH]2)cc1	48	22900	> 20	> 60100	> 60.1	> 20	> 60100
COc1ccc(COCCSc2nc(C(C)c3c(Cl)cccc3Cl)c(C)c(=O)[nH]2)cc1 (stereo not drawn)	0.022	63	> 20	8980	6.47	57.3	2500
COc1ccc(/C=C/CSc2nc(Cc3c(F)cccc3F)c(C)c(=O)[nH]2)cc1	0.25	43	> 20	> 3930	> 3.93	> 20	> 3930
CCc1c(Cc2c(Cl)cccc2Cl)nc(SC/C=C/c2ccc(OC)cc2)[nH]c1=O	0.056	1.5	> 20	> 190	> 0.19	> 20	> 190
Cc1c(C(C)c2c(Cl)cccc2Cl)nc(SC/C=C/c2ccc([N+](=O)[O-])cc2)[nH]c1=O (stereo not drawn)	0.102	480	> 20	> 41000	> 41	> 20	> 41000
Cc1c(C(C)c2c(F)cccc2F)nc(SCc2ccc([N+](=O)[O-])cc2)[nH]c1=O (stereo not drawn)	0.03	3.3	> 20	440	0.66	0.6	220
COc1ccc(/C=C/CSc2nc(C(C)c3c(F)cccc3F)c(C)c(=O)[nH]2)cc1 (stereo not drawn)	0.292	0.2	> 20	130	0.26	3.7	70
COc1ccc(CCCSc2nc(C(C)c3c(Cl)cccc3Cl)c(C)c(=O)[nH]2)cc1 (stereo not drawn)	9.76	0.2	> 20	240	0.82	> 20	280
Cc1c(Cc2ccc(C#N)cc2)nc(SCc2ccc([N+](=O)[O-])cc2)[nH]c1=O	> 20	> 26400	> 20	> 26400	> 26.4	> 20	> 26400
CCc1c(Cc2c(F)cccc2F)nc(SCc2ccc([N+](=O)[O-])cc2)[nH]c1=O	0.07	74	> 20	2130	10.6	> 20	> 60000
Cc1c(Cc2c(F)cccc2F)nc(SCC(=O)c2ccc([N+](=O)[O-])cc2)[nH]c1=O	0.95	370	> 20	4180	> 58	> 20	> 58000
CCc1c(C(C)c2c(F)cccc2F)nc(SC/C=C/c2ccc(OC)cc2)[nH]c1=O (stereo not drawn)	0.016	0.2	> 20	700	1.02	0.4	630
COc1ccc(CSc2nc(C(C)c3c(Cl)cccc3Cl)c(C)c(=O)[nH]2)cc1 (stereo not drawn)	0.77	1.1	> 20	1730	6.72	> 20	
COc1ccc(COCCSc2nc(C(C)c3c(F)cccc3F)c(C)c(=O)[nH]2)cc1 (stereo not drawn)	0.0082	1.1	> 20	650	0.92	9.94	320
COc1ccc(CCSc2nc(C(C)c3c(Cl)cccc3Cl)c(C)c(=O)[nH]2)cc1 (stereo not drawn)	0.593	0.2	> 20	3760	6.57	> 20	8170
COc1ccc(CSc2nc(C(C)c3c(F)cccc3F)c(C)c(=O)[nH]2)cc1 (stereo not drawn)	0.003	0.025	> 20	300	0.55	45	950
COc1ccc(CSc2nc(Cc3ccc(C#N)cc3)c(C)c(=O)[nH]2)cc1	> 20	20300	> 20	> 66300	> 66.3	> 20	> 66300
CCCCc1ccc(CSc2nc(Cc3ccc(C#N)cc3)c(C)c(=O)[nH]2)cc1	> 20	4570	> 20	> 79900	> 79.9	> 20	> 79900
Cc1c(C(C)c2c(Cl)cccc2Cl)nc(SCc2ccc(C#N)cc2)[nH]c1=O (stereo not drawn)	0.02	160	> 20		11.6	> 20	
Cc1c(Cc2c(F)cccc2F)nc(SCC(=O)c2ccc(Cl)cc2)[nH]c1=O	7.5	3760	> 20	3690	> 59.5	> 20	> 59500
COc1ccc(/C=C/Sc2nc(Cc3c(Cl)cccc3Cl)c(C)c(=O)[nH]2)cc1	1.98	> 57700	> 20	> 57700	> 57.7	> 20	> 57700
COc1ccc(COCCSc2nc(Cc3c(F)cccc3F)c(C)c(=O)[nH]2)cc1	0.197	1200	> 20	> 55900	> 55.9	> 20	> 55900
CCc1c(Cc2c(Cl)cccc2Cl)nc(SC/C=C/c2ccc(C#N)cc2)[nH]c1=O	0.188	1730	> 20		> 54.8	> 20	> 54800
